In ChEMBL document CHEMBL5357049, “Discovery of new dibenzodiazepine derivatives as antibacterials against intracellular bacteria” (RSC Med Chem, 2024):
Calls of active or inactive are those of the source. No cut-off for these calls is given here.

How the values were obtained:
[1] = Selectivity ratio of CC50 for cytotoxicity against mouse RAW264.7 cells to EC50 for antibacterial activity against Salmonella typhimurium ATCC14028 infected in mouse RAW264.7 cells; type: toxicity, cell-based; conditions: read-out: Ratio CC50/EC50
[2] = tested on: Salmonella typhimurium; test: Antibacterial activity against Salmonella typhimurium ATCC14028 infected in mouse RAW264.7 cells assessed as reduction in intracellular bacterial growth incubated for 24 hrs in presence of gentamicin by CMFDA and DAPI staining based high-content screening method; type: functional, organism-based, Salmonella enterica subsp. enterica serovar Typhimurium; conditions: Salmonella enterica, ATCC14028, RAW264.7, 24 h
Method in brief: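 RAW264.7 seeded at 10^4 cells/well for 20 h, then infected at MOI 50 with RFP-expressing ATCC14028 (subcultured 2 h, OD600 0.6 ≈ 1.5×10^8 CFU/mL). After 1 h infection: 100 µg/mL gentamicin 1 h, then compound with 20 µg/mL gentamicin for 24 h. Stained with 2.5 µM CMFDA, fixed in 3.7% formaldehyde, DAPI nuclei; nuclei and intracellular bacteria counted by imaging, 10× objective.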

[3] = Cytotoxicity against mouse RAW264.7 cells assessed as reduction in cell viability incubated for 24 hrs by MTT assay; type: toxicity, cell-based
Method in brief: (§1)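 Cells seeded at 10^5 cells/mL, grown 20 h at 37°C, 5% CO2, then exposed to compound for 24 h. Medium replaced with 0.5 mg/mL MTT for 1 h, formazan dissolved in DMSO, absorbance read at 570 nm; CC50 calculated. HT-29 and HCT-116 kept in McCoy's 5A with 10% FBS, THP-1 in RPMI 1640 with 10% FBS, others in DMEM with 10% FBS.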

[4] = tested on: Listeria monocytogenes; test: Antibacterial activity against Listeria monocytogenes infected in mouse RAW264.7 cells assessed as reduction in intracellular bacterial growth incubated for 24 hrs in presence of gentamicin by CFU assay; type: functional, organism-based; conditions: RAW264.7, 24 h
Method in brief: (§2)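 Clinical isolate grown overnight (16-18 h) in BHI at 37°C with shaking, subcultured 1:100 for 2 h, pelleted, resuspended in PBS to OD600 0.6. RAW264.7 infected for 1 h, then 100 µg/mL gentamicin 1 h, then compound in medium with 20 µg/mL gentamicin for 24 h. Cells lysed in 0.1% Triton X-100, lysates serially diluted and plated, colonies counted after overnight growth; EC50 calculated.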

[5] = tested on: THP-1; test: Cytotoxicity against monocytic human THP-1 cells assessed as reduction in cell viability incubated for 24 hrs in presence of gentamicin by MTT assay; type: functional; method in brief: as §1
[6] = target: D(2) dopamine receptor (Homo sapiens) (UniProt P14416); test: Displacement of [3H]-labelled spiperone human recombinant D2 receptor expressed in CHO cells at 0.1 to 1 uM incubated for 2 hrs; type: cell-based; conditions: dose 0.1-1 µM
Method in brief: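 Contract radioligand binding: 20 µg human recombinant D2R from CHO cells incubated with [3H]spiperone, then compound added; pH 7.4 Tris-HCl, 2 h at 25°C.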

[7] = tested on: Salmonella typhimurium; test: Antibacterial activity against Salmonella typhimurium ATCC14028 infected in mouse RAW264.7 cells assessed as reduction in intracellular bacterial growth incubated for 24 hrs in presence of gentamicin by CFU assay; type: functional, organism-based, Salmonella enterica subsp. enterica serovar Typhimurium; conditions: Salmonella enterica, ATCC14028, RAW264.7, 24 h
Method in brief: (§3)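 RAW264.7 cells in DMEM + 10% FBS, seeded at 3×10^5 per well for 20 h. Bacteria were grown in LB for 16–18 h, subcultured 1:100 for 2 h, and brought to OD600 0.6 in PBS. After 1 h infection, cells got 100 µg/mL gentamicin for 1 h, then compound for 24 h with 20 µg/mL gentamicin.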

[8] = tested on: Salmonella typhimurium; test: Antibacterial activity against Salmonella typhimurium ATCC14028 infected in human HT-29 cells assessed as reduction in intracellular bacterial growth incubated for 24 hrs in presence of gentamicin by CFU assay; type: functional, organism-based, Salmonella enterica subsp. enterica serovar Typhimurium; conditions: Salmonella enterica, ATCC14028, HT-29, 24 h
Method in brief: (§4)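 Host cells: HCT-116 and HT-29 in McCoy's 5A + 10% FBS; INT-407 and J774.1 in DMEM + 10% FBS. Bacteria were LB-grown, subcultured 2 h, and set to OD600 0.6. After 1 h infection, cells got 100 µg/mL gentamicin for 1 h, then compound for 24 h with 20 µg/mL gentamicin. Lysis was 0.1% Triton X-100, then plating and overnight colony counts; EC50 calculated.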

[9] = tested on: Salmonella typhimurium; test: Antibacterial activity against Salmonella typhimurium ATCC14028 infected in human Intestine 407 cells assessed as reduction in intracellular bacterial growth incubated for 24 hrs in presence of gentamicin by CFU assay; type: functional, organism-based, Salmonella enterica subsp. enterica serovar Typhimurium; conditions: Salmonella enterica, ATCC14028, Intestine 407, 24 h; method in brief: as §4
[10] = Cytotoxicity against human Intestine 407 cells assessed as reduction in cell viability incubated for 24 hrs in presence of gentamicin by MTT assay; type: functional; method in brief: as §1
[11] = tested on: HCT-116; test: Cytotoxicity against human HCT-116 cells assessed as reduction in cell viability incubated for 24 hrs in presence of gentamicin by MTT assay; type: functional; method in brief: as §1
[12] = Cytotoxicity against mouse RAW264.7 cells assessed as reduction in cell viability incubated for 24 hrs by CMFDA and DAPI staining based high-content screening method; type: toxicity
[13] = tested on: Salmonella typhimurium; test: Antibacterial activity against ACSSuT-resistant Salmonella typhimurium NL10 infected in mouse RAW264.7 cells assessed as reduction in intracellular bacterial growth incubated for 24 hrs in presence of gentamicin by CFU assay; type: functional, organism-based, Salmonella enterica subsp. enterica serovar Typhimurium; conditions: Salmonella enterica, NL10, RAW264.7, 24 h; method in brief: as §3
[14] = tested on: Salmonella typhimurium; test: Antibacterial activity against Salmonella typhimurium ATCC14028 infected in monocytic human THP-1 cells assessed as reduction in intracellular bacterial growth incubated for 24 hrs in presence of gentamicin by CFU assay; type: functional, organism-based, Salmonella enterica subsp. enterica serovar Typhimurium; conditions: Salmonella enterica, ATCC14028, THP-1, 24 h
Method in brief: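 Undifferentiated THP-1 cells in RPMI 1640 + 10% FBS. Cells were infected 1 h with LB-grown bacteria at OD600 0.6, given 100 µg/mL gentamicin for 1 h, then compound for 24 h with 20 µg/mL gentamicin.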

[15] = tested on: Salmonella typhimurium; test: Antibacterial activity against Salmonella typhimurium ATCC14028 infected in human HCT-116 cells assessed as reduction in intracellular bacterial growth incubated for 24 hrs in presence of gentamicin by CFU assay; type: functional, organism-based, Salmonella enterica subsp. enterica serovar Typhimurium; conditions: Salmonella enterica, ATCC14028, HCT-116, 24 h; method in brief: as §4
[16] = tested on: Salmonella typhimurium; test: Antibacterial activity against Salmonella typhimurium ATCC14028 assessed as reduction in bacterial growth upto 64 uM incubated for 24 hrs by SpectraMax microplate reader analysis; type: functional, organism-based; conditions: Salmonella enterica subsp. enterica serovar Typhimurium
Method in brief: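 Overnight LB culture inoculated at 5×10^5 CFU/mL final into CAMHB or into DMEM with 10% FBS. Exposed to a range of concentrations at 37°C; growth followed by absorbance at 600 nm at set times over 24 h.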

[17] = tested on: Salmonella typhimurium; test: Antibacterial activity against Salmonella typhimurium ATCC14028 infected in mouse J774.1 cells assessed as reduction in intracellular bacterial growth incubated for 24 hrs in presence of gentamicin by CFU assay; type: functional, organism-based, Salmonella enterica subsp. enterica serovar Typhimurium; conditions: Salmonella enterica, ATCC14028, J774.1, 24 h; method in brief: as §4
[18] = tested on: Salmonella typhimurium; test: Antibacterial activity against Salmonella typhimurium CGC18 infected in mouse RAW264.7 cells assessed as reduction in intracellular bacterial growth incubated for 24 hrs in presence of gentamicin by CFU assay; conditions: Salmonella enterica, CGC18, RAW264.7, 24 h
[19] = tested on: J774.1; test: Cytotoxicity against mouse J774.1 cells assessed as reduction in cell viability incubated for 24 hrs in presence of gentamicin by MTT assay; type: functional; method in brief: as §1
[20] = tested on: Yersinia enterocolitica; test: Antibacterial activity against Yersinia enterocolitica infected in mouse RAW264.7 cells assessed as reduction in intracellular bacterial growth incubated for 24 hrs in presence of gentamicin by CFU assay; type: functional, organism-based; conditions: RAW264.7, 24 h; method in brief: as §2
[21] = tested on: Salmonella typhimurium; test: Antibacterial activity against Salmonella typhimurium ATCC14028 infected in macrophage-like human THP-1 cells assessed as reduction in intracellular bacterial growth incubated for 24 hrs in presence of gentamicin by CFU assay; type: functional, organism-based, Salmonella enterica subsp. enterica serovar Typhimurium; conditions: Salmonella enterica, ATCC14028, THP-1, 24 h
Method in brief: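 THP-1 cells in RPMI 1640 + 10% FBS, differentiated with 100 ng/mL PMA for 72 h. Cells were infected 1 h with LB-grown bacteria adjusted to OD600 0.6, given 100 µg/mL gentamicin for 1 h, then compound for 24 h in 20 µg/mL gentamicin.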

[22] = tested on: RAW264.7; test: Cytotoxicity against mouse RAW264.7 cells assessed as reduction in cell viability at 60 uM incubated for 24 hrs by MTT assay; type: toxicity, cell-based; conditions: raw264.7, 24 h
[23] = tested on: HT-29; test: Cytotoxicity against human HT-29 cells assessed as reduction in cell viability incubated for 24 hrs in presence of gentamicin by MTT assay; type: functional; method in brief: as §1
[24] = tested on: THP-1; test: Cytotoxicity against macrophage-like human THP-1 cells assessed as reduction in cell viability incubated for 24 hrs in presence of gentamicin by MTT assay; type: functional
Method in brief: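 THP-1 differentiated to macrophages with 100 ng/mL PMA for 72 h, then seeded at 10^5 cells/mL and grown 20 h. Compound added for 24 h; 0.5 mg/mL MTT for 1 h, formazan dissolved in DMSO, absorbance at 570 nm; CC50 calculated.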

[25] = tested on: Salmonella Typhi; test: Antibacterial activity against Salmonella Typhi Ty2 infected in mouse RAW264.7 cells assessed as reduction in intracellular bacterial growth incubated for 24 hrs in presence of gentamicin by CFU assay; conditions: Salmonella enterica, Ty2, RAW264.7, 24 h

Sequence of D(2) dopamine receptor (Homo sapiens) (P14416 whole entry): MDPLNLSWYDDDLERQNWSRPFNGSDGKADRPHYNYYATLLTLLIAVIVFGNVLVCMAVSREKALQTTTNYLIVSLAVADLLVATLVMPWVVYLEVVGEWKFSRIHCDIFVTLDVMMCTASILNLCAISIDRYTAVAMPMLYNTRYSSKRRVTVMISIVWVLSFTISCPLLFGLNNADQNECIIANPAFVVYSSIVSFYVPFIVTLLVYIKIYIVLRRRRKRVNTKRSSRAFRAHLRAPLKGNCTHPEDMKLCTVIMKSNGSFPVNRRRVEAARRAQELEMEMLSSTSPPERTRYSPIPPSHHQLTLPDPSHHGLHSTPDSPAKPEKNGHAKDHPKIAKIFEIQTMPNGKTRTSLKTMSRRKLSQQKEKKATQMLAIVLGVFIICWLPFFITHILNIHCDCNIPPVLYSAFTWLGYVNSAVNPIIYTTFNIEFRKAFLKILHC

Cc1cc2c(s1)Nc1ccccc1N=C2NCCN1CCCCC1
selectivity ratio [1]: 16.5
EC50 [2]: 2.36 µM
CC50 at 24 h [3]: 38.9 µM

CN(C)CCNC1=Nc2cccnc2Nc2ccc(Cl)cc21
selectivity ratio [1]: 26.1
EC50 [2]: 6.09 µM
CC50 at 24 h [3]: 159 µM

Clc1ccc2c(c1)C(NCCN1CCCCC1)=Nc1cccnc1N2
selectivity ratio [1]: 10.9
EC50 [2]: 5.67 µM
CC50 at 24 h [3]: 61.9 µM

Cc1cc2c(s1)Nc1ccccc1N=C2NCCN(C)C
selectivity ratio [1]: 85.3
EC50 [2]: 1.48 µM
CC50 at 24 h [3]: 126 µM

c1ccc2c(c1)N=C(NCCN1CCNCC1)c1ccccc1N2
EC50 [2]: > 30 µM
CC50 at 24 h [3]: 128 µM

CN(C)CCNC1=Nc2ccccc2Nc2ccccc21
selectivity ratio [1]: 19.7
EC50 [2]: 15.2 µM
CC50 at 24 h [3]: 299 µM

Cc1cc2c(s1)Nc1ccccc1N=C2NCCCN1CCCC1
selectivity ratio [1]: 67.3
EC50 [2]: 1.14 µM
CC50 at 24 h [3]: 76.8 µM

Cc1cc2c(s1)Nc1ccccc1N=C2N1CCN(C)CC1 [OLANZAPINE]
selectivity ratio [1]: 36.7
EC50 [2]: 5.4 µM
CC50 at 24 h [3]: 198 µM

Cc1cc2c(s1)Nc1ccccc1N=C2NCCN1CCNCC1
selectivity ratio [1]: 24.6
EC50 [2]: 4.17 µM
CC50 at 24 h [3]: 103 µM

O=C(O)c1cn(C2CC2)c2cc(N3CCNCC3)c(F)cc2c1=O [CIPROFLOXACIN]
EC50 [2]: 0.06 µM

Clc1ccc2c(c1)C(NCCN1CCNCC1)=Nc1ccccc1O2
selectivity ratio [1]: 75
EC50 [2]: 0.3 µM
CC50 at 24 h [3]: 22.5 µM

CN1CCN(C2=Nc3ccccc3Oc3ccc(Cl)cc32)CC1 [LOXAPINE]
selectivity ratio [1]: 19.1
EC50 [2]: 5.77 µM
CC50 at 24 h [3]: 110 µM

Clc1ccc2c(c1)C(NCCCN1CCCC1)=Nc1cccnc1N2
selectivity ratio [1]: 23.8
EC50 [2]: 4.24 µM
CC50 at 24 h [3]: 101 µM

Clc1ccc2c(c1)C(NCCN1CCNCC1)=Nc1cccnc1N2
selectivity ratio [1]: 13.9
EC50 [2]: 8.82 µM
CC50 at 24 h [3]: 123 µM

c1ccc2c(c1)N=C(NCCCN1CCCC1)c1ccccc1N2
EC50 [4]: 0.6 µM
CC50 [5]: 153 µM
Activity [6]: inactive
EC50 [7]: 0.38 µM
EC50 [8]: 5.97 µM
EC50 [9]: 2.49 µM
CC50 [10]: > 180 µM
CC50 [11]: > 180 µM
CC50 at 24 h [12]: 92.5 µM
EC50 [13]: 2.28 µM
EC50 [14]: 1.02 µM
EC50 [15]: 2.85 µM
Activity [16]: inactive
EC50 [17]: 0.42 µM
EC50 [18]: 1.27 µM
CC50 [19]: 86.8 µM
EC50 [20]: 0.93 µM
EC50 [21]: 0.52 µM
Activity [22]: Non-Toxic
selectivity ratio [1]: 272
CC50 [23]: > 180 µM
EC50 [2]: 0.4 µM
CC50 [24]: 134 µM
EC50 [25]: 0.55 µM
CC50 at 24 h [3]: 109 µM

c1ccc2c(c1)N=C(NCCN1CCCCC1)c1ccccc1N2
selectivity ratio [1]: 29.8
EC50 [2]: 3.7 µM
CC50 at 24 h [3]: 110 µM
